Test results reported in ChEMBL document CHEMBL5104115, “Design, synthesis of novel triptolide-glucose conjugates targeting glucose Transporter-1 and their selective antitumor effect” (Eur J Med Chem, 2022).

Tests used:
[1] = system: HT-29; assay: Cytotoxicity against human HT-29 cells incubated for 72 hrs by MTT assay; assay type: functional, cell-based; conditions: HT-29, 72 h
How it was run: (§1)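 Cells seeded at 4000/well, incubated overnight, then exposed to a range of concentrations, or DMSO vehicle, for 72 h. MTT (5 mg/mL solution) added for 4 h and formazan dissolved in DMSO. Absorbance read at 570 nm, and IC50 derived from the curves. Tumor lines were grown in RPMI 1640; HUVEC, HaCaT and LO2 were grown in DMEM, each with 10% FBS at 37 °C and 5% CO2.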

[2] = Cytotoxicity against human L02 cells incubated for 72 hrs by MTT assay; assay type: toxicity, cell-based; how it was run: as §1
[3] = Cytotoxicity against human HaCaT cells incubated for 72 hrs by MTT assay; assay type: toxicity, cell-based; how it was run: as §1
[4] = system: MDA-MB-231; assay: Cytotoxicity against human MDA-MB-231 cells incubated for 72 hrs by MTT assay; assay type: functional, cell-based; conditions: MDA-MB-231, 72 h; how it was run: as §1
[5] = Cytotoxicity against HUVEC incubated for 72 hrs by MTT assay; assay type: toxicity, cell-based; conditions: human, HUVEC cells; how it was run: as §1
[6] = system: SW-620; assay: Cytotoxicity against human SW-620 cells incubated for 72 hrs by MTT assay; assay type: functional, cell-based; conditions: SW-620, 72 h; how it was run: as §1
[7] = system: NCI-H460; assay: Cytotoxicity against human NCI-H460 cells incubated for 72 hrs by MTT assay; assay type: functional, cell-based; conditions: NCI-H460, 72 h; how it was run: as §1
[8] = system: NCI-H1975; assay: Cytotoxicity against human NCI-H1975 cells incubated for 72 hrs by MTT assay; assay type: functional, cell-based; conditions: NCI-H1975, 72 h; how it was run: as §1
[9] = system: HCT-116; assay: Cytotoxicity against human HCT-116 cells incubated for 72 hrs by MTT assay; assay type: functional, cell-based; conditions: HCT-116, 72 h; how it was run: as §1
[10] = Octanol-water partition coefficient, logD of the compound in PBS at pH 7.4 by liquid chromatography based mass spectrometric analysis; assay type: physicochemical
How it was run: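 Shake-flask method: 3.0 mg compound dissolved in PBS-saturated n-octanol and rotated 24 h at room temperature. The octanol phase was then mixed with octanol-saturated PBS, rotated another 24 h and centrifuged. Both phases quantified by LC-MS against a standard curve, and log P = log(C octanol/C water).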

[11] = system: NCI-H1975; assay: Antitumor activity against human NCI-H1975 cells xenografted in BALB/c nude mouse assessed as tumor growth inhibition at 15 mg/kg, ip, q3d for 2 weeks relative to control; conditions: NCI-H1975, 336 h, read-out: TGI

Row | logD [10] | Structure (SMILES) | IC50 [1] | IC50 at 72 h [2] | IC50 at 72 h [3] | IC50 [4] | IC50 at 72 h [5] | IC50 [6] | IC50 [7] | IC50 [8] | IC50 [9] | inhibition in vivo at 15 mg/kg [11]
1 | -0.772 | CC(C)[C@]12O[C@H]1[C@@H]1O[C@]13[C@]1(O[C@H]1C[C@H]1C4=C(CC[C@@]13C)C(=O)OC4)[C@@H]2OC(=O)CCC(=O)O[C@H]1[C@H](O)[C@@H](CO)OC(O)[C@@H]1O (some centres undefined) | 5.18 µM | 1.38 µM | 4.83 µM | 2.43 µM | 4.93 µM | 2.55 µM | 1.63 µM | 2.21 µM | 2.71 µM | –
2 | – | CC(=O)O[C@H]1C(=O)[C@@]2(C)[C@H]([C@H](OC(=O)c3ccccc3)[C@]3(O)C[C@H](OC(=O)[C@H](O)[C@@H](NC(=O)c4ccccc4)c4ccccc4)C(C)=C1C3(C)C)[C@]1(OC(C)=O)CO[C@@H]1C[C@@H]2O [PACLITAXEL] | – | – | – | – | – | – | – | – | – | 56.9%
3 | – | CC(C)[C@]12O[C@H]1[C@@H]1O[C@]13[C@]1(O[C@H]1C[C@H]1C4=C(CC[C@@]13C)C(=O)OC4)[C@@H]2OC(=O)CCC(=O)O[C@H]1O[C@H](CO)[C@@H](O)[C@H](O)[C@H]1O | 5.37 µM | 2.15 µM | 4.29 µM | 4.42 µM | 5.68 µM | 3.85 µM | 4.08 µM | 3.42 µM | 1.9 µM | –
4 | – | CC(C)[C@]12O[C@H]1[C@@H]1O[C@]13[C@]1(O[C@H]1C[C@H]1C4=C(CC[C@@]13C)C(=O)OC4)[C@@H]2OC(=O)CCC(=O)OC[C@H]1OC(O)[C@H](O)[C@@H](O)[C@@H]1O (some centres undefined) | 4.28 µM | 1.42 µM | 3.9 µM | 6.62 µM | 2.02 µM | 5.2 µM | 1.07 µM | 1.14 µM | 2.28 µM | –
